In ChEMBL document CHEMBL1649165, “Activity profile in vitro of micafungin against Spanish clinical isolates of common and emerging species of yeasts and molds” (2009):
Converted amounts (≈) assume the structure as drawn.

Key:
Assay type in all cases: functional
[1] = system: Pichia kudriavzevii; experiment: Antimicrobial activity against Candida krusei by broth microdilution method
In short: (§1)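 Clinical isolates from human patients, tested by broth microdilution using the AFST-EUCAST reference procedure for fermentative yeasts. The MIC was read per that reference method.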

[2] = system: Mucor; experiment: Antimicrobial activity against Mucor spp.by broth microdilution method
In short: (§2)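 Filamentous fungus clinical isolates tested by the AFST-EUCAST reference broth microdilution method for moulds. For echinocandins, the endpoint was the minimum effective concentration: the lowest drug concentration giving aberrant hyphal growth, read with an inverted microscope.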

[3] = system: Clavispora lusitaniae; experiment: Antimicrobial activity against Candida lusitaniae by broth microdilution method; in short: as §1
[4] = system: Aspergillus versicolor; experiment: Antimicrobial activity against Aspergillus versicolor by broth microdilution method
In short: (§3)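 Clinical mould isolates, tested by broth microdilution using the AFST-EUCAST reference method for filamentous fungi. For echinocandins, the endpoint was the minimum effective concentration: the lowest drug concentration giving aberrant hyphal growth, read with an inverted microscope.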

[5] = system: Lecythophora hoffmannii; experiment: Antimicrobial activity against Lecythophora hoffmannii by broth microdilution method; settings: Coniochaeta hoffmannii; in short: as §2
[6] = system: Alternaria alternata; experiment: Antimicrobial activity against Alternaria alternata by broth microdilution method; in short: as §3
[7] = system: Debaryomyces hansenii; experiment: Antimicrobial activity against Candida famata by broth microdilution method; in short: as §1
[8] = system: Aureobasidium pullulans; experiment: Antimicrobial activity against Aureobasidium pullulans by broth microdilution method
[9] = system: Aspergillus niger; experiment: Antimicrobial activity against Aspergillus niger by broth microdilution method; in short: as §3
[10] = system: Scopulariopsis brevicaulis; experiment: Antimicrobial activity against Scopulariopsis brevicaulis by broth microdilution method; in short: as §2
[11] = system: Beauveria bassiana; experiment: Antimicrobial activity against Beauveria bassiana by broth microdilution method; in short: as §3
[12] = system: Scedosporium apiospermum; experiment: Antimicrobial activity against Scedosporium apiospermum by broth microdilution method; in short: as §2
[13] = system: Papiliotrema laurentii; experiment: Antimicrobial activity against Cryptococcus laurentii by broth microdilution method
In short: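 Clinical isolates of nonfermentative yeasts, tested by broth microdilution following EUCAST recommendations. The only change from that method was a minor modification to improve growth.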

[14] = system: Cladosporium; experiment: Antimicrobial activity against Cladosporium spp. by broth microdilution method; in short: as §3
[15] = system: Aspergillus nidulans; experiment: Antimicrobial activity against Aspergillus nidulans by broth microdilution method; in short: as §3
[16] = system: Diutina rugosa; experiment: Antimicrobial activity against Candida rugosa by broth microdilution method; in short: as §1
[17] = system: Magnusiomyces capitatus; experiment: Antimicrobial activity against Dipodascus capitatus by broth microdilution method
[18] = system: Trichosporon asahii; experiment: Antimicrobial activity against Trichosporon asahii by broth microdilution method
In short: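 Nonfermentative yeast clinical isolates (Rhodotorula, Trichosporon) tested by broth microdilution. The EUCAST yeast recommendations were followed strictly, with one minor modification to improve growth. MIC was read as the endpoint.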

[19] = system: Aspergillus; experiment: Antimicrobial activity against Aspergillus spp. by broth microdilution method; in short: as §3
[20] = system: Coprinellus domesticus; experiment: Antimicrobial activity against Hormographiella verticillata by broth microdilution method; in short: as §2
[21] = system: Rhizomucor; experiment: Antimicrobial activity against Rhizomucor spp.by broth microdilution method; in short: as §2
[22] = system: Aspergillus ustus; experiment: Antimicrobial activity against Aspergillus ustus by broth microdilution method; in short: as §3
[23] = system: Fusarium verticillioides; experiment: Antimicrobial activity against Fusarium verticillioides by broth microdilution method; in short: as §2

**Q.** For `CC[C@@H]([C@H](C)O)n1ncn(-c2ccc(N3CCN(c4ccc(OC[C@@H]5CO[C@@](Cn6cncn6)(c6ccc(F)cc6F)C5)cc4)CC3)cc2)c1=O` [POSACONAZOLE], which MIC50 [1] is on record?
**A.** 0.12 µg/mL (≈ 0.171 µM)

**Q.** And the MIC90 [1]?
**A.** 0.25 µg/mL (≈ 0.357 µM)

**Q.** What about the MIC50 [2] of the same molecule?
**A.** 4 µg/mL (≈ 5.71 µM)

**Q.** What about the MIC90 [2] of the same molecule?
**A.** > 8 µg/mL

**Q.** And the MIC50 [3]?
**A.** 0.02 µg/mL (≈ 0.0285 µM)

**Q.** What about the MIC90 [3] of the same molecule?
**A.** 0.02 µg/mL (≈ 0.0285 µM)

**Q.** What about the MIC50 [4] of the same molecule?
**A.** 0.25 µg/mL (≈ 0.357 µM)

**Q.** What about the MIC90 [4] of the same molecule?
**A.** 0.5 µg/mL (≈ 0.713 µM)

**Q.** What about the MIC50 [5] of the same molecule?
**A.** 0.06 µg/mL (≈ 0.0856 µM)

**Q.** And the MIC90 [5]?
**A.** > 8 µg/mL

**Q.** What about the MIC50 [6] of the same molecule?
**A.** 1 µg/mL (≈ 1.43 µM)

**Q.** What about the MIC90 [6] of the same molecule?
**A.** > 8 µg/mL

**Q.** What about the MIC50 [7] of the same molecule?
**A.** 0.03 µg/mL (≈ 0.0428 µM)

**Q.** And the MIC90 [7]?
**A.** > 8 µg/mL

**Q.** What about the MIC50 [8] of the same molecule?
**A.** 0.06 µg/mL (≈ 0.0856 µM)

**Q.** And the MIC90 [8]?
**A.** > 8 µg/mL

**Q.** What about the MIC50 [9] of the same molecule?
**A.** 0.25 µg/mL (≈ 0.357 µM)

**Q.** And the MIC90 [9]?
**A.** 0.5 µg/mL (≈ 0.713 µM)

**Q.** What about the MIC50 [10] of the same molecule?
**A.** 4 µg/mL (≈ 5.71 µM)

**Q.** What about the MIC90 [10] of the same molecule?
**A.** > 8 µg/mL

**Q.** What about the MIC50 [11] of the same molecule?
**A.** 4 µg/mL (≈ 5.71 µM)

**Q.** What about the MIC90 [11] of the same molecule?
**A.** > 8 µg/mL

**Q.** And the MIC50 [12]?
**A.** 1 µg/mL (≈ 1.43 µM)

**Q.** And the MIC90 [12]?
**A.** 8 µg/mL (≈ 11.4 µM)

**Q.** And the MIC50 [13]?
**A.** 0.25 µg/mL (≈ 0.357 µM)

**Q.** And the MIC90 [13]?
**A.** > 8 µg/mL

**Q.** What about the MIC50 [14] of the same molecule?
**A.** 0.06 µg/mL (≈ 0.0856 µM)

**Q.** And the MIC90 [14]?
**A.** > 8 µg/mL

**Q.** What about the MIC50 [15] of the same molecule?
**A.** 0.06 µg/mL (≈ 0.0856 µM)

**Q.** What about the MIC90 [15] of the same molecule?
**A.** 0.25 µg/mL (≈ 0.357 µM)

**Q.** And the MIC50 [16]?
**A.** 0.03 µg/mL (≈ 0.0428 µM)

**Q.** And the MIC90 [16]?
**A.** > 8 µg/mL

**Q.** What about the MIC50 [17] of the same molecule?
**A.** 0.5 µg/mL (≈ 0.713 µM)

**Q.** What about the MIC90 [17] of the same molecule?
**A.** 0.5 µg/mL (≈ 0.713 µM)

**Q.** What about the MIC50 [18] of the same molecule?
**A.** 0.25 µg/mL (≈ 0.357 µM)

**Q.** And the MIC90 [18]?
**A.** > 8 µg/mL

**Q.** And the MIC50 [19]?
**A.** 0.12 µg/mL (≈ 0.171 µM)

**Q.** What about the MIC90 [19] of the same molecule?
**A.** > 8 µg/mL

**Q.** And the MIC50 [20]?
**A.** 4 µg/mL (≈ 5.71 µM)

**Q.** What about the MIC90 [20] of the same molecule?
**A.** > 8 µg/mL

**Q.** What about the MIC50 [21] of the same molecule?
**A.** 4 µg/mL (≈ 5.71 µM)

**Q.** And the MIC90 [21]?
**A.** > 8 µg/mL

**Q.** And the MIC50 [22]?
**A.** 0.12 µg/mL (≈ 0.171 µM)

**Q.** And the MIC90 [22]?
**A.** > 8 µg/mL

**Q.** What about the MIC50 [23] of the same molecule?
**A.** 2 µg/mL (≈ 2.85 µM)

**Q.** What about the MIC90 [23] of the same molecule?
**A.** > 8 µg/mL
